For 20 compounds, viability and Activity results are on record in ChEMBL document CHEMBL1926532, “Bioactive myrsinol diterpenoids from the roots of Euphorbia prolifera” (J Nat Prod, 2011).

Data set [1] relates to SH-SY5Y. Nature of the data set: Neuroprotective activity against MPP+-induced human SH-SY5Y cell death assessed as cell viability at 30 uM pretreated for 2 hrs prior to MPP+ induction by MTT assay relative to control. The format is functional. The conditions noted are these: read-out: Activity. The essentials:
(§1)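 SH-SY5Y cells in DMEM with 10% FBS and penicillin/streptomycin at 37 °C, 5% CO2. Detached with 1 mM EGTA in PBS for 15 min, seeded at 1 × 10^4 cells/well, grown 24 h. Pretreated 2 h with compound (3, 10, 30 μM), then MPP+ medium. MTT (0.5 mg/mL final) added for 4 h; formazan read at 490 nm. Viability expressed against vehicle control (100). Triplicates, mean ± SEM, ANOVA/Student–Newman–Keuls.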
Background: Tetrazolium assays rely on reduction of a dye to a coloured formazan, in cell work by metabolically active cells.

The test system of data set [2] is SH-SY5Y. Description: Neuroprotective activity against MPP+-induced human SH-SY5Y cell death assessed as cell viability at 10 uM pretreated for 2 hrs prior to MPP+ induction by MTT assay relative to control. Type of data set: functional. The conditions noted are these: read-out: Activity. The essentials: as §1
Data set [3] relates to SH-SY5Y. Nature of the data set: Neuroprotective activity against MPP+-induced human SH-SY5Y cell death assessed as cell viability at 3 uM pretreated for 2 hrs prior to MPP+ induction by MTT assay relative to control. The format is functional. The conditions noted are these: read-out: Activity. The essentials:
as §1

The subject of data set [4] is SH-SY5Y. Description: Cytotoxicity against human SH-SY5Y cells assessed as cell viability at 3 to 30 uM by MTT assay. Type of data set: cell-based.

As for `C=C(C)[C@H]1C=C[C@@H](OC(=O)c2ccccc2)[C@@]23CO[C@@](C)([C@H](OC(C)=O)[C@@]4(OC(C)=O)C[C@H](C)[C@H](OC(=O)CC)[C@@H]4[C@@H]2OC(C)=O)[C@H]13`, the viability at 30 µM with SH-SY5Y [1] amounted to 94.2%. In addition, the viability at 10 µM with SH-SY5Y [2] was 86.5%. Also, in the data set with SH-SY5Y [3], the viability at 3 µM came out at 78.1%.

With `C=C(C)[C@H]1C=C[C@@H](OC(=O)c2ccccc2)[C@@]23CO[C@@](C)([C@H](OC(=O)c4cccnc4)[C@@]4(OC(C)=O)C[C@H](C)[C@H](OC(=O)CC)[C@@H]4[C@@H]2OC(C)=O)[C@H]13`, in the data set on SH-SY5Y [1], the viability at 30 µM is 96.5%. Besides, the viability at 10 µM in the data set with SH-SY5Y [2] worked out at 87.4%. In the data set on SH-SY5Y [3], the viability at 3 µM was found to be 77.7%. Also, in the data set on SH-SY5Y [4], the Activity entry is “Non-toxic”.

Turning to `CCC/C=C/C=C/C=C\CO[C@@H]1[C@@H](C)[C@]2(O)[C@@H]3C=C(C)C(=O)[C@H]3CC(CO)=C[C@H]2[C@@H]2C(C)(C)[C@]12OC(=O)C(C)C`, the viability at 30 µM in the data set with SH-SY5Y [1] turned out to be 84.1%. Also, in the data set on SH-SY5Y [2], the viability at 10 µM amounted to 77.3%. In the data set with SH-SY5Y [3], the viability at 3 µM was 69.6%.

As to `CCC(=O)O[C@@H]1[C@@H]2[C@@H](OC(=O)c3ccccc3)[C@@]3(COC(C)=O)[C@@H]([C@@H]4[C@H](C[C@H]3OC(C)=O)C4(C)C)[C@](C)(OC(C)=O)C(=O)[C@@]2(O)C[C@@H]1C`, in the data set on SH-SY5Y [1], the viability at 30 µM worked out at 78.5%. Further, the viability at 10 µM in the data set with SH-SY5Y [2] is 70.3%. Moreover, the viability at 3 µM in the data set with SH-SY5Y [3] was found to be 61.5%.

With `CCC(=O)O[C@@H]1[C@@H]2[C@@H](OC(C)=O)[C@@]34CO[C@@](C)([C@@H](OC(=O)C(C)C)[C@@]2(OC(C)=O)C[C@@]1(C)OC(=O)C(C)C)[C@@H]3[C@@H](C(C)(C)OC(C)=O)C=C[C@H]4OC(C)=O` (relative stereo) [EUPHORBIAPROLIFERIN A], the viability at 30 µM in the data set on SH-SY5Y [1] is 92.7%. Further, the viability at 10 µM in the data set on SH-SY5Y [2] stood at 83.5%. Moreover, the viability at 3 µM with SH-SY5Y [3] was 75.1%.

For `CCCC(=O)O[C@@H]1[C@@H]2[C@@H](OC(C)=O)[C@@]34CO[C@@](C)([C@@H](OC(=O)c5ccccc5)[C@@]2(OC(C)=O)C[C@@]1(C)OC(=O)c1ccccc1)[C@@H]3[C@@H](C(C)(C)OC(C)=O)C=C[C@H]4OC(C)=O` (relative stereo) [EUPHORBIAPROLIFERIN B], the viability at 30 µM in the data set on SH-SY5Y [1] is 109%. Moreover, the viability at 10 µM with SH-SY5Y [2] turned out to be 93.2%. Further, in the data set with SH-SY5Y [3], the viability at 3 µM amounted to 74.8%. In addition, the Activity entry in the data set on SH-SY5Y [4] was “Non-toxic”.

As for `CC(=O)O[C@@H]1[C@H]2[C@@H](OC(=O)C(C)C)[C@@H](C)C[C@]2(OC(C)=O)[C@@H](OC(C)=O)[C@]2(C)OC[C@]13C(=O)C=C[C@H](C(C)(C)OC(C)=O)[C@@H]23` [EUPHORBIAPROLIFERIN C], the viability at 30 µM in the data set on SH-SY5Y [1] is 81.3%. The viability at 10 µM with SH-SY5Y [2] amounted to 75.4%. The viability at 3 µM in the data set with SH-SY5Y [3] amounted to 68.3%.

`CCC(=O)O[C@@H]1[C@@H]2[C@@H](OC(C)=O)[C@@]34CO[C@@](C)([C@H](OC(=O)c5ccccc5)[C@@]2(OC(C)=O)C[C@@H]1C)[C@@H]3[C@@H](C(C)(C)OC(C)=O)C=CC4=O` [EUPHORBIAPROLIFERIN D]: in the data set with SH-SY5Y [1], the viability at 30 µM came out at 88.6%. Also, the viability at 10 µM in the data set on SH-SY5Y [2] stood at 71.3%. In addition, in the data set on SH-SY5Y [3], the viability at 3 µM turned out to be 68.7%.

As to `CC(=O)O[C@@H]1[C@@H]2[C@@H](OC(C)=O)[C@@]34CO[C@@](C)([C@H](OC(=O)c5ccccc5)[C@@]2(O)C[C@@H]1C)[C@@H]3[C@@H]1[C@@H](C[C@]1(C)OC(C)=O)[C@@H](OC(=O)c1ccccc1)C4=O` [EUPHORBIAPROLIFERIN E], the viability at 30 µM with SH-SY5Y [1] is 82.1%. The viability at 10 µM in the data set with SH-SY5Y [2] was 76%. The viability at 3 µM in the data set with SH-SY5Y [3] was found to be 67.1%.

With `C=C(C)[C@H]1C=C[C@@H](OC(C)=O)[C@@]23CO[C@@](C)([C@H](OC(=O)c4ccccc4)[C@@]4(OC(C)=O)C[C@H](C)[C@H](OC(=O)CC)[C@@H]4[C@H]2OC(C)=O)[C@H]13` [EUPHORBIAPROLIFERIN F], the viability at 30 µM with SH-SY5Y [1] worked out at 93.5%. Further, the viability at 10 µM in the data set with SH-SY5Y [2] worked out at 87.1%. For the same compound, the viability at 3 µM in the data set on SH-SY5Y [3] is 74.5%.

For the compound `C=C(C)[C@H]1C=C[C@@H](OC(C)=O)[C@@]23CO[C@@](C)([C@H](OC(C)=O)[C@@]4(OC(C)=O)C[C@H](C)[C@H](OC(=O)CC)[C@@H]4[C@H]2OC(C)=O)[C@H]13` [EUPHORBIAPROLIFERIN G], the viability at 30 µM in the data set on SH-SY5Y [1] was 88.7%. In addition, in the data set on SH-SY5Y [2], the viability at 10 µM stood at 78.3%. For the same compound, the viability at 3 µM in the data set on SH-SY5Y [3] turned out to be 65.6%.

For the compound `C=C(C)[C@H]1C=C[C@@H](OC(=O)c2ccccc2)[C@@]23CO[C@@](C)([C@H](OC(=O)c4ccccc4)[C@@]4(OC(C)=O)C[C@H](C)[C@H](OC(C)=O)[C@@H]4[C@H]2OC(C)=O)[C@H]13` [EUPHORBIAPROLIFERIN H], the viability at 30 µM in the data set on SH-SY5Y [1] came out at 99.4%. Besides, the viability at 10 µM with SH-SY5Y [2] was found to be 89.8%. In addition, in the data set with SH-SY5Y [3], the viability at 3 µM amounted to 83.6%. The Activity entry in the data set on SH-SY5Y [4] is listed as “Non-toxic”.

As for `CCC(=O)O[C@@H]1[C@@H]2[C@@H](OC(C)=O)[C@@]34CO[C@@](C)([C@@H](OC(=O)c5ccccc5)[C@@]2(OC(C)=O)C[C@@H]1C)[C@@H]3[C@@H]1[C@H](C[C@H]4OC(C)=O)C1(C)C` [EUPHORBIAPROLIFERIN I], the viability at 30 µM with SH-SY5Y [1] turned out to be 101%. The viability at 10 µM in the data set with SH-SY5Y [2] turned out to be 88.9%. In addition, the viability at 3 µM in the data set on SH-SY5Y [3] was 84.8%. Also, in the data set on SH-SY5Y [4], the Activity entry is “Non-toxic”.

On to `CCCC(=O)O[C@@H]1[C@@H]2[C@@H](OC(C)=O)[C@@]34CO[C@@](C)([C@@H](OC(=O)c5ccccc5)[C@@]2(OC(C)=O)C[C@@H]1C)[C@@H]3[C@@H]1[C@H](C[C@H]4OC(C)=O)C1(C)C` [EUPHORBIAPROLIFERIN J], for which the viability at 30 µM with SH-SY5Y [1] was determined as 104%. In addition, the viability at 10 µM in the data set with SH-SY5Y [2] came out at 89.2%. For the same compound, the viability at 3 µM in the data set with SH-SY5Y [3] was determined as 79.8%. The Activity result with SH-SY5Y [4] is given as “Non-toxic”.

With `CCC(=O)O[C@@H]1[C@@H]2[C@@H](OC(C)=O)[C@@]34CO[C@@](C)([C@@H](OC(=O)c5ccccc5)[C@@]2(OC(C)=O)C[C@@]1(C)OC(C)=O)[C@@H]3[C@@H](C(C)(C)OC(C)=O)C=C[C@H]4OC(C)=O` [EUPHORPROLITHERIN B], the viability at 30 µM in the data set with SH-SY5Y [1] was determined as 92.2%. In addition, in the data set on SH-SY5Y [2], the viability at 10 µM was found to be 81.7%. Further, in the data set with SH-SY5Y [3], the viability at 3 µM turned out to be 70.3%.

Take `C=C(C)[C@H]1C=C[C@@H](OC(=O)c2ccccc2)[C@@]23CO[C@@](C)([C@@H](OC(=O)c4ccccc4)[C@@]4(OC(C)=O)C[C@H](C)[C@H](OC(=O)CC)[C@@H]4[C@H]2OC(C)=O)[C@H]13` [EUPHORPROLITHERIN C]: the viability at 30 µM with SH-SY5Y [1] was determined as 103%. Besides, the viability at 10 µM in the data set on SH-SY5Y [2] is 91.5%. In the data set with SH-SY5Y [3], the viability at 3 µM stood at 75.5%. For the same compound, in the data set on SH-SY5Y [4], the Activity result is recorded as “Non-toxic”.

In the case of `Nc1nc2c(ncn2[C@@H]2O[C@H](CO)[C@@H](O)[C@H]2O)c(=O)[nH]1` [GUANOSINE], the viability at 30 µM in the data set with SH-SY5Y [1] amounted to 87.3%. Moreover, the viability at 10 µM with SH-SY5Y [2] came out at 77.3%. Also, in the data set on SH-SY5Y [3], the viability at 3 µM stood at 68.1%.

As to `CCC(=O)O[C@@H]1[C@@H]2[C@@H](OC(C)=O)[C@@]34CO[C@@](C)([C@@H](OC(=O)c5ccccc5)[C@@]2(OC(C)=O)C[C@@]1(C)OC(=O)C(C)C)[C@@H]3[C@@H](C(C)(C)OC(C)=O)C=C[C@H]4OC(C)=O` [PROLIFERIN A], the viability at 30 µM in the data set with SH-SY5Y [1] worked out at 97.8%. The viability at 10 µM in the data set with SH-SY5Y [2] was 85.2%. The viability at 3 µM in the data set with SH-SY5Y [3] was 74.4%. In the data set with SH-SY5Y [4], the Activity result was “Non-toxic”.

As for `CCC(=O)O[C@@H]1[C@@H]2[C@@H](OC(C)=O)[C@@]34CO[C@@](C)([C@@H](OC(=O)c5ccccc5)[C@@]2(OC(C)=O)C[C@@]1(C)OC(=O)c1ccccc1)[C@@H]3[C@@H](C(C)(C)OC(C)=O)C=C[C@H]4OC(C)=O` [PROLIFERIN B], the viability at 30 µM in the data set with SH-SY5Y [1] turned out to be 112%. Also, in the data set with SH-SY5Y [2], the viability at 10 µM turned out to be 95.4%. Further, the viability at 3 µM in the data set with SH-SY5Y [3] was found to be 82.1%. In addition, in the data set with SH-SY5Y [4], the Activity result is reported as “Non-toxic”.

On to `CCC(=O)O[C@@H]1[C@@H]2[C@@H](OC(C)=O)[C@@]34CO[C@@](C)([C@@H](OC(=O)c5ccccc5)[C@@]2(OC(C)=O)C[C@@H]1C)[C@@H]3[C@@H](C(C)(C)OC(C)=O)C=C[C@H]4OC(C)=O` [PROLIFERIN C], for which, in the data set on SH-SY5Y [1], the viability at 30 µM worked out at 95.1%. The viability at 10 µM in the data set on SH-SY5Y [2] worked out at 84.5%. Moreover, in the data set with SH-SY5Y [3], the viability at 3 µM worked out at 76.7%. The Activity entry with SH-SY5Y [4] is recorded as “Non-toxic”.
